Series [1] deals with P388/ADR. The series can be described thus: Optimal dose required to inhibit the P388/ADR cells in vivo after intraperitoneal administration. It is filed as functional, Mus musculus. The arrangement: unit: mg/kg/day.
For series [2], the system named is P388. As to the kind of experiment: Percent increase in life span of the drug-treated tumor-bearing animals vs nontreated tumor-bearing controls with P388 leukemia cells. The class given is functional, Mus musculus. The procedure, abridged: (§1)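 Groups of 6. Optimal dose is in mg/kg per day. ILSmax is the % lifespan increase over untreated tumor-bearing controls at the optimal dose; above 20% counted significant. Cures are 50-day survivors.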

The test system of series [3] is poly[d(A-T)]. As to the kind of experiment: Binding constant for poly[d(A-T)] by ethidium bromide displacement.
Series [4] concerns HCT-8. As to the kind of experiment: Ability to inhibit the growth of human colon tumor HCT-8 cells in vitro. The class given is functional, cell-based. The procedure, abridged: (§2)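 Cultured leukemia L1210 or human colon tumor HCT-8 cells were exposed to drug for 40 h.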
Series [5] deals with P388/ADR. As to the kind of experiment: Percent increase in life span, of the drug-treated tumor-bearing animals vs nontreated tumor-bearing controls with P388/ADR cells. The class given is functional, Mus musculus. The essentials:
as §1

The test system of series [6] is P388. The series can be described thus: Optimal dose required to inhibit the P388 intraperitoneal administration. It is filed as functional, Mus musculus. The arrangement: unit: mg/kg/day.
In series [7] the test system is Lewis lung carcinoma cell line. As to the kind of experiment: Percent increase in life span of the drug treated tumor bearing animals vs nontreated tumor bearing controls was determined against LL (Lewis lung carcinoma model) cells;NA= not active. The class given is functional. The essentials: (§3)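 Groups of 6. Optimal dose is in mg/kg per day. ILSmax is the % lifespan increase over untreated tumor-bearing controls at the optimal dose; above 40% counted significant. Cures are 60-day survivors.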

Series [8] in a line: Lipophilicity (Rm). It is filed as physicochemical.
Series [9] relates to Lewis lung carcinoma cell line. As to the kind of experiment: Optimal dose to inhibit the LL (Lewis lung carcinoma model) cells in vivo after intraperitoneal administration. The class given is functional, Mus musculus. The arrangement: unit: mg/kg/day. The essentials:
(§4)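 Mice were inoculated iv with 10^6 Lewis lung carcinoma cells. OD is the optimal dose in mg/kg per day. Lifespan increase above 40% is significant, and long-term survival was scored at 60 days.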

Series [10] relates to L1210. As to the kind of experiment: Ability to inhibit the growth of leukemia L1210 cells in vitro. The class given is functional, cell-based. Particulars: Mus musculus. The procedure, abridged: as §2
Series [11] can be described thus: The compound was evaluated for its acid dissociation constant. It is filed as ADME.
Series [12] is filed under the species Mus musculus. The series can be described thus: Percent increase in life span of the drug treated tumor bearing animals vs nontreated tumor bearing controls was determined against P388/ADR cells;NA= not active. It is filed as functional, organism-based. The essentials:
(§5)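 Mice were inoculated ip with 10^6 P388 or ADR/P388 cells. OD is the optimal dose in mg/kg per day. ILSmax is the % lifespan increase over untreated tumor-bearing controls at the OD; above 20% is significant. Long-term survival was scored at 50 days.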

Series [13] relates to P388. As to the kind of experiment: Percent increase in life span of the drug treated tumor bearing animals vs nontreated tumor bearing controls was determined against P388 leukemia cells; NA = not active. The class given is functional. Particulars: Mus musculus. The procedure, abridged:
as §5

In series [14] the test system is Lewis lung carcinoma cell line. The series can be described thus: Optimal dose required to inhibit the LL Lewis lung carcinoma model cells in vivo administered intraperitoneally. The class given is functional, Mus musculus. The essentials: as §4
Series [15] concerns Lewis lung carcinoma cell line. As to the kind of experiment: (§6) Optimal dose required to inhibit the LL (Lewis lung carcinoma model) cells in vivo administered intraperitoneally; NA= not active. The class given is functional. The essentials:
as §3

In series [16] the test system is Nucleic Acid. The series can be described thus: Binding constant (1/M) to poly[d(A-T)] by ethidium bromide displacement. It is filed as nucleic-acid assay.
Series [17] has as its system P388. As to the kind of experiment: Optimal dose required to inhibit the P388 intraperitoneally. It is filed as functional, Mus musculus. The essentials:
as §1

Series [18] relates to Lewis lung carcinoma cell line. Described as §6. The class given is functional, Mus musculus. The procedure, abridged:
as §4

The test system of series [19] is Lewis lung carcinoma cell line. The series can be described thus: Percent increase in life span, of the drug-treated tumor-bearing animals vs nontreated tumor-bearing controls with LL (Lewis lung carcinoma model) cells. The class given is functional, Mus musculus. The essentials: as §3

The structures appear in SMILES notation. The source made the active and inactive calls. The rule behind the calls is not given here.

What is called IC50 is the concentration needed to halve the response being measured. By pKa is commonly meant the pH at which an ionisable group is half protonated.

Turning to `CNc1cc(NC(=O)OC)ccc1Nc1c2ccccc2nc2c(Cl)cccc12`, the OD in series [1] was determined as 45; in [6], 30; in series [9], 65. Further, the ILS max in series [2] is 30; in series [5], 22. The Log K in [3] is 6.3. Further, the IC50 was found to be 4500 nM in series [4] and 906 nM in series [10]. Also, the ILS max entry in series [7] (Mus musculus) was “inactive”. For the same molecule, the Rm in series [8] is listed as 0.42.
On to `CC(=O)Nc1ccc(Nc2c3ccccc3nc3ccccc23)c(N(C)C)c1`, for which the OD in [1] is recorded as 100; in series [6] it was 65. Besides, the Log K in series [3] is 5.58. The Rm in series [8] was 0.57. In series [11], this molecule yielded a pKa of 7.59. Also, the ILS max entry in series [12] and in series [13] was “inactive” throughout.
Turning to `CNc1cc(NC(=O)OC)ccc1Nc1c2ccccc2nc2ccc(C)cc12`, the OD in [1] came to 45; in series [6], 45; in series [14], 13.3. Besides, in [2], the ILS max came to 69. For the same molecule, the Log K in series [3] was found to be 5.62. For the same molecule, the values for the IC50 in series [4] and in [10] were 850 nM and 436 nM, respectively. Further, in series [8], the Rm is listed as 0.7. The ILS max entry in [12] and in series [15] (Mus musculus) was “inactive” in each case.
Take `CNc1cc(NC(=O)OC)ccc1Nc1c2ccccc2nc2ccccc12`: the OD in [1] is 45; in series [6], 30; in [14], 30. Besides, the ILS max in series [2] is on record as 132; in series [5], 50; in series [15] it was 112. This molecule also registered a Log K in [3] of 6.35. Further, the IC50 in series [4] was 290 nM; in [10], 284 nM. In series [8], this molecule yielded a Rm of 0.51. In [11], this molecule displayed a pKa of 7.95.
As to `CNc1cc(NP(=O)(OC)OC)ccc1Nc1c2ccccc2nc2ccccc12`, in [16], the “Log K” value is given as 6.82. The OD in [17] is on record as 13.3. Besides, the Rm in series [8] came to 0.32. Also, the pKa in series [11] stood at 8.09.
For `CNc1cc(NC(=O)OC)ccc1Nc1c2ccccc2nc2cc(C)ccc12`, the OD in series [1] is recorded as 13.3; in series [6] it was 8.9; in series [18] it was 8.9. Moreover, the ILS max in [2] was 105; in series [7] it was 58. The Log K in [3] came to 6.72. The results for the IC50 in [4] and in [10] were 270 nM and 152 nM, respectively. The Rm in series [8] is reported as 0.78. In addition, the ILS max entry in series [12] was “inactive”.
As to `CNc1cc(NC(=O)OC)ccc1Nc1c2ccccc2nc2cc([N+](=O)[O-])ccc12`, the OD in series [1] stood at 20; in series [6] it was 30; in series [9], 65. For the same molecule, the ILS max in [19] is listed as 49; in [2], 48. Besides, the Log K in series [3] turned out to be 6.58. In series [8], this molecule yielded a Rm of 0.4. For the same molecule, the ILS max result in series [12] was “inactive”. The IC50 in series [10] is 5060 nM.
On to `COc1cc(NP(=O)(OC)OC)ccc1Nc1c2ccccc2nc2ccccc12`, for which the OD in series [1] and in [6] was 8.9 throughout. The molecule also displayed an ILS max in [2] of 67. The molecule also showed a Log K in series [3] of 6.18. In series [8], this molecule yielded a Rm of 0.37. For the same molecule, the pKa in series [11] was 8.21. Further, the ILS max result in [12] was “inactive”.
Regarding `COC(=O)Nc1ccc(Nc2c3ccccc3nc3ccccc23)c(OC)c1`, the OD in series [1] turned out to be 45; in series [6], 30. Besides, the figures for the ILS max in series [2] and in series [5] were 86 and 33, respectively. Besides, in series [3], the Log K came to 6.24. The molecule also registered a Rm in series [8] of 0.5. The pKa in series [11] amounted to 7.93.
Take `COP(=O)(Nc1ccc(Nc2c3ccccc3nc3ccccc23)c(N(C)C)c1)OC`: the OD in series [1] and in [6] was 100 in each case. The molecule further registered an ILS max in series [2] of 97. In addition, the Log K in series [3] was found to be 6.43. Further, the Rm in series [8] worked out at 0.44. Besides, the pKa in series [11] is 8.17. Further, the ILS max entry in series [12] was “inactive”.
As for `CNc1cc(NC(=O)OC)ccc1Nc1c2ccc(F)cc2nc2c(OC)cccc12`, the OD turned out to be 45 in [1], 100 in series [6] and 45 in series [9]. Further, the ILS max in [19] came out at 52; in series [2], 125. For the same molecule, the Log K in series [3] turned out to be 6.27. Besides, the IC50 in [4] came out at 1600 nM; in series [10], 940 nM. For the same molecule, in series [8], the Rm turned out to be 0.45. Further, in series [12], the ILS max entry is “inactive”.
With `CNc1cc(NC(=O)OC)ccc1Nc1c2ccccc2nc2cc(I)ccc12`, the OD in series [1] was found to be 100; in series [6], 45; in series [9], 65. Further, the figures for the ILS max in [19] and in series [2] were 68 and 92, respectively. Further, the Log K in [3] came to 6.12. The IC50 in series [4] stood at 350 nM; in series [10] it was 110 nM. Moreover, the Rm in series [8] is on record as 0.65. In addition, in series [12], the ILS max result was “inactive”.
`CNc1cc(NC(C)=O)ccc1Nc1c2ccccc2nc2ccccc12`: the OD in [1] and in series [6] was 65 in each case. Further, the ILS max in series [2] is 96. In addition, in series [3], the Log K is 6.79. This molecule also gave a Rm in [8] of 0.3. For the same molecule, the pKa in series [11] is 7.8. In addition, in series [12], the ILS max entry was “inactive”.
Regarding `COC(=O)Nc1ccc(Nc2c3ccccc3nc3ccccc23)c(N(C)C)c1`, the OD in series [1] was found to be 30; in series [6], 45. Moreover, in series [2], the ILS max was determined as 20. For the same molecule, in [3], the Log K came out at 5.88. The same molecule showed a Rm in [8] of 0.56. Further, the pKa in [11] was determined as 7.85. For the same molecule, the ILS max entry in [12] is “inactive”.
Regarding `COc1cc(NC(C)=O)ccc1Nc1c2ccccc2nc2ccccc12`, the OD came out at 8.9 in series [1] and 13.3 in series [6]. Besides, the ILS max in series [2] is listed as 50. Also, the Log K in [3] turned out to be 6.1. This molecule also registered a Rm in series [8] of 0.3. The pKa in series [11] came out at 7.79. Moreover, the ILS max result in series [12] is “inactive”.

The record behind these values is ChEMBL document CHEMBL1123886 (J Med Chem, 1987).
